In ChEMBL document CHEMBL1124433 (J Med Chem, 1989):

Columns and labels:
[1] = test system: DNA topoisomerase 1 (Bos taurus); assay: Concentration that produces 50% DNA cleavage mediated by DNA topoisomerase I
L1210 [2] = assay: Protein associated single strand breaks, measured after cell lysis and proteinase K treatment at 10 uM concentration of the compound; type: functional, Mus musculus
Procedure, shortened: (§1)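 L1210 cells were exposed to compound for 1 h and DNA strand breaks were measured by alkaline elution, expressed as rad equivalents. Protein-associated breaks were read after cell lysis plus proteinase K treatment. Non-protein-associated breaks were read after lysis without proteinase K.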

L1210 [3] = assay: Concentration that inhibits the proliferation of L1210 cells by 50%; type: functional, cell-based; conditions: Mus musculus
Procedure, shortened: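 L1210 murine leukemia cells were incubated with drug at various concentrations for 60 min at 37 °C. Colonies were stained with tetrazolium and counted; cloning efficiency is 8-10%. IC50 is the drug concentration in the agar giving 50% fewer colonies.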

[4] = test system: DNA topoisomerase 1 (Bos taurus); assay: Concentration that produces 50% DNA cleavage mediated by DNA topoisomerase I; neg= negative is no enzyme mediated DNA cleavage at the highest conc tested at 50 uM
L1210 [5] = assay: Non-protein associated single strand breaks, measured after cell lysis in the absence of proteinase K treatment at 10 uM concentration of the compound; type: functional, Mus musculus
Procedure, shortened: as §1

[6] = test system: DNA topoisomerase 1 (Bos taurus); assay: Concentration that produces 50% DNA cleavage mediated by topoisomerase I; neg= negative is no enzyme mediated DNA cleavage at the highest conc tested at 50 uM
L1210 [7] = assay: Protein associated single strand breaks, measured after cell lysis and proteinase K treatment at 2 uM concentration of the compound; type: functional, Mus musculus
Procedure, shortened: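 L1210 cells exposed to drug for 1 h, then alkaline elution. Lysis followed by proteinase K treatment to score protein-associated single-strand breaks. Expressed as rad equivalents.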

L1210 [8] = assay: Non-protein associated single strand breaks, measured after cell lysis in the absence of proteinase K treatment at 20 uM concentration of the compound; type: functional, Mus musculus
Procedure, shortened: as §1

L1210 [9] = assay: Protein associated single strand breaks, measured after cell lysis and proteinase K treatment at 20 uM concentration of the compound; type: functional, Mus musculus
Procedure, shortened: as §1

L1210 [10] = assay: Non-protein associated single strand breaks, measured after cell lysis in the absence of proteinase K treatment at 2 uM concentration of the compound; type: functional, Mus musculus
Procedure, shortened: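 L1210 cells exposed to drug for 1 h, then alkaline elution. Cells lysed without proteinase K treatment to score single-strand breaks not bound to protein. Expressed as rad equivalents.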

L1210 [11] = assay: Non-protein associated single strand breaks, measured after cell lysis in the absence of proteinase K treatment at 35 uM concentration of the compound; type: functional, Mus musculus
Procedure, shortened: as §1

L1210 [12] = assay: Non-protein associated single strand breaks, measured after cell lysis in the absence of proteinase K treatment at 3.5 uM concentration of the compound; type: functional, Mus musculus
Procedure, shortened: as §1

L1210 [13] = assay: Protein associated single strand breaks, measured after cell lysis and proteinase K treatment at 35 uM concentration of the compound; type: functional, Mus musculus
Procedure, shortened: as §1

Row | IC50 (L1210 [3]) [nM] | SMILES | CC50 [4] | also measured
1 |  | CC[C@@](O)(C(=O)NC(C)C)c1cc2n(c(=O)c1CO)Cc1cc3ccccc3nc1-2 |  | CC50 [1]: 5000 nM
2 | 2900 | CC[C@@]1(O)C(=O)SCc2c1cc1n(c2=O)Cc2cc3ccccc3nc2-1 |  | CC50 [6]: Negative
3 | 590 | CC[C@H]1C(=O)OCc2c1cc1n(c2=O)Cc2cc3ccccc3nc2-1 | Negative | 
4 | > 5900 | CCC1(O)OCc2c1cc1n(c2=O)Cc2cc3ccccc3nc2-1 (configuration not stated) |  | CC50 [6]: Negative
5 | 2700 | CC[C@]1(O)c2cc3n(c(=O)c2COC1O)Cc1cc2ccccc2nc1-3 (some centres not stated) | Negative | Radiation equivalent (L1210 [2]): <100; Radiation equivalent (L1210 [5]): <100
6 | > 5900 | CCC1OC(=O)c2c1cc1n(c2=O)Cc2cc3ccccc3nc2-1 (configuration not stated) | Negative | 
7 | > 5900 | O=C1OCc2c1cc1n(c2=O)Cc2cc3ccccc3nc2-1 | Negative | 
8 | 94 | C=C1CC(CC)(c2cc3n(c(=O)c2C)Cc2cc4ccccc4nc2-3)OC1=O (configuration not stated) |  | Radiation equivalent (L1210 [7]): <100; Radiation equivalent (L1210 [8]): 1360; Radiation equivalent (L1210 [9]): <100; CC50 [6]: Negative; Radiation equivalent (L1210 [10]): <100
9 | 92 | O=c1c2cocc2c(O)c2n1Cc1cc3ccccc3nc1-2 | Negative | Radiation equivalent (L1210 [11]): 1000; Radiation equivalent (L1210 [12]): 175; Radiation equivalent (L1210 [13]): <100

Row | SMILES | IC50 (L1210 [3]) [nM] | CC50 [4] | also measured
10 | CC[C@@]1(O)C(=O)NCc2c1cc1n(c2=O)Cc2cc3ccccc3nc2-1 | > 2000 | Negative | Radiation equivalent (L1210 [2]): <100; Radiation equivalent (L1210 [5]): <100
11 | CC[C@@](O)(C(=O)O)c1cc2n(c(=O)c1CO)Cc1cc3ccccc3nc1-2 | 14 |  | CC50 [1]: 900 nM
12 | CC[C@@]1(OC(C)=O)C(=O)OCc2c1cc1n(c2=O)Cc2cc3ccccc3nc2-1 | 390 | Negative | 
13 | CC[C@@]1(O)C(=O)OCc2c1cc1n(c2=O)Cc2cc3ccccc3nc2-1 [CAMPTOTHECIN] | 14 |  | Radiation equivalent (L1210 [7]): 342; Radiation equivalent (L1210 [10]): 240
